Columns and labels:
Format in all cases: functional
[1] = test system: Rattus norvegicus; assay: Percent reduction in total cholesterol at less than 0.1 mg/kg dose
In short: (§1)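 Male rats (n = 4) received compound admixed in diet supplemented with 1% cholesterol and 0.5% cholic acid for 7 days. Plasma total cholesterol then measured, percent change vs control calculated. Reported as percent reduction at the dose given or as ED50 (dose lowering total cholesterol by 50%). Significance by unpaired two-tailed Student's t-test.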

[2] = test system: Rattus norvegicus; assay: Hypocholesterolemic activity to reduce plasma total cholesterol level by 50% after dietary administration in cholesterol-fed rats; details: feed or water; in short: as §1
[3] = test system: Rattus norvegicus; assay: Percent reduction in total cholesterol at greater than 1 mg/kg dose; in short: as §1
[4] = test system: Rattus norvegicus; assay: Hypocholesterolemic activity by administration of gavage in PEG400 as a vehicle in cholesterol-fed rats; details: po
In short: (§2)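 Male rats (n = 4) made hypercholesterolemic on diet with 1% cholesterol and 0.5% cholic acid for 2 days. Compound then dissolved in PEG400 and given orally by gavage once daily in the evening for 3 days, cholesterol-enriched diet continued. Plasma total cholesterol measured; ED50 = dose lowering plasma total cholesterol by 50% of control.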

[5] = test system: Rattus norvegicus; assay: Hypocholesterolemic activity by administration of gavage in PEG400 as a vehicle in cholesterol-fed rats.; details: po; in short: as §2

Row | Structure (SMILES) | Reduction [1] [%] | ED50 [2] [mg/kg] | Reduction [3] [%] | ED50 [4] [mg/kg] | ED50 [5] [mg/kg]
1 | CSc1cc(C)nc(SC)c1NC(=O)N(Cc1ccc(F)cc1)Cc1cccc(-c2cc[nH]n2)c1 | 66 | < 0.1 | – | – | –
2 | Cc1cc(C)c(NC(=O)N(Cc2ccccc2)Cc2cccc(-c3cc[nH]n3)c2)c(C)c1 | – | > 1 | 36 | – | –
3 | CCCCCCCN(Cc1ccc(CC(C)(C)C)cc1)C(=O)Nc1ccc(F)cc1F [CL-277082] | – | 5 | – | – | –
4 | O=C(Nc1c(F)cc(F)cc1F)N(Cc1ccccc1)Cc1cccc(-c2cc[nH]n2)c1 | – | 0.096 | – | 8.6 | –
5 | CSc1cc(C)nc(SC)c1NC(=O)N(Cc1ccccc1)Cc1cccc(-c2cc[nH]n2)c1 | – | 0.046 | – | – | 0.44
6 | CSc1cc(C)nc(SC)c1NC(=O)N(Cc1ccc(N(C)C)cc1)Cc1cccc(-c2cc[nH]n2)c1 | 61 | < 0.1 | – | – | –
7 | COc1ccc(CN(Cc2cccc(-c3cc[nH]n3)c2)C(=O)Nc2c(SC)cc(C)nc2SC)cc1 | 81 | < 0.1 | – | – | –

Reference: ChEMBL document CHEMBL1130979, “Synthesis, X-ray crystal structure, and biological activity of FR186054, a novel, potent, orally active inhibitor of acyl-CoA:cholesterol O-acyltransferase (ACAT) bearing a pyrazole ring” (Bioorg Med Chem Lett, 1998)
